GASC-1 inh: inhibitors of GASC-1 histone demethylase, primary screen, biochemical, fluorescence, DELFIA europium; inhibition, % at 2.35 µM; actives 0.069% (n = 330,000); Lysine-specific demethylase 4C (Homo sapiens), Q9H3R0; GST-JMJD2C(1-420) H3K9me3 demethylation;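 active = more than half of a compound's replicate wells show inhibition beyond 50%, single wells judged on their own value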;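 also: signal counts dimethyl H3K9 product captured on neutravidin plate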
Target sequence (Q9H3R0 1-420 limits assumed): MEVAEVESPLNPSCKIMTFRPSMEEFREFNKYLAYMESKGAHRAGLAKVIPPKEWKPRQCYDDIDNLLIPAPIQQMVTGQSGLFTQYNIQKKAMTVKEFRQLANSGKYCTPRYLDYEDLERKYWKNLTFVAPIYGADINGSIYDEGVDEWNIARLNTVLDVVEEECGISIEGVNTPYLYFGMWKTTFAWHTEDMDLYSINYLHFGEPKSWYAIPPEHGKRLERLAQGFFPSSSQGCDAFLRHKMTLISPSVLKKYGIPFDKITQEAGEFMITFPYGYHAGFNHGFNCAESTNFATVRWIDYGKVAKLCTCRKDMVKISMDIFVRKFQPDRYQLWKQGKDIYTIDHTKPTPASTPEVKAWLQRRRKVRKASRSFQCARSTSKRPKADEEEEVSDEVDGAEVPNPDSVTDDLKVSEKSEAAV
DAX1 inh-1: DAX1 (NR0B1) inhibitors on StAR promoter, primary screen, cell-based, luminescence, SF-1 (NR5A1), full-length DAX-1; actives 1.1% (n = 370,000); HEK293T StAR-luciferase reporter, SF-1/DAX-1 repression relief; AID 652010, 2013; inhibition, % at 6.8 µM;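 active = inhibition above the mean over all tested compounds plus 3 SD, cut at about 3.6% in these data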;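 also: higher inhibition means more luminescence from relief of DAX-1 repression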
DAX1 inh-2: DAX1 (NR0B1) inhibitors, primary screen, cell-based, HEK293, Gal4-DAX1, luciferase luminescence; inhibition, % at 6.75 µM; HEK293 Gal4-DAX1 luciferase reporter; Nuclear receptor subfamily 0 group B member 1 (Homo sapiens), P51843; actives 0.99% (n = 340,000);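 active = inhibition above the mean over all tested compounds plus 3 SD, cut at about 4.2% in these data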;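 also: inhibition shows as a rise in luminescence from relieved DAX1 repression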
NR2E3 ag-1: inhibitors of NR2E3-RetCOR corepressor binding, primary screen, NR2E3 agonist project, biochemical, TR-FRET, GST-NR2E3, biotin-RetCOR; inhibition of corepressor binding, % at 4.78 µM; actives 0.12% (n = 320,000); Photoreceptor-specific nuclear receptor (Homo sapiens), Q9Y5X4; 1536-well;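 active = percent inhibition above the cutoff of mean plus 3 SD of all tested compounds, set per screening campaign, cut at about 20% in these data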
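Material: NR2E3–RetCOR corepressor complex / Amount: 1.35 nM GST-NR2E3 / Medium: Tris pH 7.5 / Compound: single nominal compound dose of 4.8 µM / Incubation: 5 h at 4 °C / Technique: TR-FRET, Eu(K)-anti-GST donor, streptavidin-D2 acceptor, ex 340, em 617/671 nm / Read-out basis: percent loss of FRET ratio relative to control wells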
SMARCA2 activ: SMARCA2 (BRM) function activators, primary screen, cell-based, luminescence, high throughput; MG213 cells, MMTV-luciferase reporter, dexamethasone, overnight; activation, % at 9.1 µM; actives 1% (n = 370,000); AID 652017, 2013; in the data active = activation above about 7.8%
NR2E3 ag-2: NR2E3 agonists in two-hybrid cells, primary screen, cell-based, luminescence, CHO-S, Gal4-NCOR/VP16-NR2E3 | actives 0.35% (n = 360,000) | inhibition of corepressor binding, % at 3.98 µM | Photoreceptor-specific nuclear receptor (Homo sapiens), Q9Y5X4 | luciferase;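 active = inhibition above the mean of all tested compounds plus 3 SD, cut at about 70% in these data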;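 also: higher means lower luciferase signal from less NR2E3 corepressor binding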
Each line names hits and unclear results; the compound was inactive in the other large screens. An excerpt weighted towards active compounds, which were near 3.2% of everything screened.

O=C(N/N=C/c1ccccn1)c1cc(-c2cccc3ccccc23)n[nH]1	DAX1 inh-2 6.6
Cc1ccc(NC2c3ccccc3C(=O)N2c2cccnc2)cc1 (stereo not given)	DAX1 inh-2 5.5
COC(=O)[C@]12C=CCN1[C@@H](c1ccc(C(F)(F)F)cc1)c1c(c3ccccc3n1S(=O)(=O)c1ccc(C)cc1)C2	none (no result: GASC-1 inh, DAX1 inh-2, NR2E3 ag-1, NR2E3 ag-2)
Cc1cc(C)nc(NS(=O)(=O)c2ccc(NC(=O)CSc3ncn[nH]3)cc2)n1	DAX1 inh-2 5.8
Cc1cccc(CN2CCN(C3CN(Cc4cn(Cc5ccc(C(F)(F)F)cc5)nn4)S(=O)(=O)C3)CC2)c1 (stereo not given)	none (no result: GASC-1 inh, DAX1 inh-2, NR2E3 ag-1, NR2E3 ag-2)
CCN(CC)CCCn1c2c(c(SCC(=O)Nc3cc(C)cc(C)c3)nc1=O)CCC2	DAX1 inh-1 4.4 (no result: GASC-1 inh, NR2E3 ag-1)
COc1ccc(CNC(=O)[C@H](NC(=O)C2CCN(C(=O)[C@@H](N)CCSC)CC2)C(C)C)cc1	none
Cc1cccc(Nc2n[nH]c(C)c2[N+](=O)[O-])c1	DAX1 inh-1 3.7
FC(F)(F)Oc1ccc(Nc2nc3ccccc3o2)cc1	none
Cc1ccc(C(=O)Nc2ccc(CC(=O)O)cc2)o1	none
Cc1ccc(Nc2ncnc3c2oc2ccccc23)cc1	DAX1 inh-2 4.3
C[C@H]1CCCN1c1cccc2c1S(=O)(=O)N1CC[C@@H](C1)O2	none (no result: GASC-1 inh, DAX1 inh-2, NR2E3 ag-1, NR2E3 ag-2)
CCN(CC(=O)Nc1ccccc1SC)Cc1nc2ccccc2c(=O)[nH]1	DAX1 inh-2 5.0
Clc1ccc(NC2(c3nnnn3C3CCCCC3)CCCCC2)cc1	DAX1 inh-2 4.7
COc1ccc(-c2nnc3sc(-c4ccco4)nn23)cc1OC	none
CCOc1ccc(-n2c(SCC(=O)Nc3cc(C)c(NC(=O)c4ccccc4)cc3OC)nnc2-c2ccncc2)cc1	none (no result: GASC-1 inh, DAX1 inh-2, NR2E3 ag-1, NR2E3 ag-2)
COC(=O)[C@H](CC(C)C)N(CCCc1cn(Cc2ccccc2)nn1)S(=O)(=O)c1ccc(F)cc1Br	none (no result: GASC-1 inh, DAX1 inh-2, NR2E3 ag-1, NR2E3 ag-2)
CCc1nnc(N/N=C/c2ccc(O)c(OC)c2)n1N	none
CN(CCO)c1ccc2c(c1)Oc1ccccc1CN(Cc1cn(Cc3ccc(C(F)(F)F)cc3)nn1)S2(=O)=O	none (no result: GASC-1 inh, DAX1 inh-2, NR2E3 ag-1, NR2E3 ag-2)
O=C(CN1C(=O)C2(OCCO2)c2cc(Br)ccc21)NO	none
O=C(NCc1ccccn1)c1cccc([N+](=O)[O-])c1	none
Cc1ccc(-c2n[nH]c(=S)n2-c2ccccc2)cc1	none
Cc1nnc(NC(=O)CSc2nnc(C)n2Cc2ccccc2)s1	none
CC(C)Oc1ccc(C2NC(=O)c3ccccc3O2)cc1 (stereo not given)	DAX1 inh-2 4.4
O=C1CSc2ccc(C(=O)N3CCCC(C(=O)N4CCCC4)C3)cc2N1 (stereo not given)	none (no result: GASC-1 inh, DAX1 inh-2, NR2E3 ag-1, NR2E3 ag-2)
Cc1cc(NC(=O)c2ccc(NS(=O)(=O)c3ccc(C)c(C)c3)cc2)no1	none (no result: GASC-1 inh, DAX1 inh-2, NR2E3 ag-1, NR2E3 ag-2)
Cc1ccc(N(C(=O)CNC(=O)c2ccco2)C(C(=O)NC2CCCC2)c2cccnc2)cc1C (stereo not given)	DAX1 inh-2 4.3
Cn1c(SCC(=O)N2CCCC2=O)nnc1-c1ccccc1F	GASC-1 inh 55
CN1CCN(NC(=O)c2cccc(S(=O)(=O)N3CCCCCC3)c2)CC1	none
Nn1c(SCC(=O)N2CCOCC2)nnc1-c1n[nH]c2c1CCC2	none (no result: GASC-1 inh, DAX1 inh-2, NR2E3 ag-1, NR2E3 ag-2)
Clc1ccc(OCCn2ccnc2)c(Cl)c1	DAX1 inh-2 8.9
Cc1cccc(C)c1-n1nnnc1C1(Nc2ccccc2)CCCCC1	none

Screening results deposited in PubChem BioAssay by several laboratories.
